High-throughput results deposited in PubChem BioAssay by several laboratories.
Shown are actives, neighbours in structure and some others; about 2.2% of the full set was active somewhere.
VIM-2 inh = blocks Pseudomonas aeruginosa VIM-2 metallo-beta-lactamase | AID 1527 | inhibition, % at 5.6 µM | purified VIM-2, nitrocefin hydrolysis, epi-absorbance fluorescence | hit rate 0.89% among 290,000;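 active means inhibition above the mean of all tested compounds plus 3 SD, cutoff set per screening run, cut at about 7.5% in these data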;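 further: red hydrolysis product quenches plate fluorescence so inhibitors raise well fluorescence; 0% = enzyme with DMSO and 100% = DMSO without enzyme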
PABP1 MLLE inh = blocks PAM2 peptide binding to the PABP1 MLLE domain | P11940 | GST-MLLE / FITC-PAM2 fluorescence polarization | inhibition, % at 20 µM | hit rate 0.36% among 360,000 | AID 588489; in the data active means inhibition above about 35%, passing the limit was not always enough;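 further: plate controls were DMSO wells with GST-MLLE for no effect and wells lacking GST-MLLE protein for full effect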
PABP FP inh = blocks human PABP binding to poly(A) RNA; fluorescence polarization; hit rate 1% among 290,000; calls only at 35 µM; P11940; AID 2014;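 further: calls also rest on retests at 20 µM and on dose response follow-up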
eIF4H inh = inhibitors of RNA binding by human eIF4H; Q15056; eIF4H fluorescence polarization binding assay; inhibition, % at 35 µM; hit rate 0.94% among 290,000; AID 2012;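 further: calls also rest on retests at 20 µM and on dose response follow-up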
IMP-1 inhibitor = inhibitors of Pseudomonas aeruginosa IMP-1 metallo-beta-lactamase; purified IMP-1, nitrocefin hydrolysis, epi-absorbance fluorescence; inhibition, % at 5.6 µM; hit rate 0.45% among 290,000; AID 1556;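 active means inhibition above the mean plus 3 SD of all compounds in the same screening run, cut at about 4.5% in these data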;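 further: 0% = IMP-1 with DMSO and 100% = DMSO wells lacking enzyme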
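System: purified IMP-1 / Input: IMP-1 dispensed at 0.2 nM / Medium: 50 mM HEPES pH 7.1, 50 µM ZnSO4, 0.05% Brij 35 / Timing: 15 min enzyme–compound preincubation, then 25 min nitrocefin reaction, 25 °C / Technique: plate fluorescence quenching by hydrolysis product, ex 480/em 530 nm / Repeats: singlicate testing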
Numbers without * were called inactive; i = inactive; ? = inconclusive; . = no result shown; + = active, no number. Unless noted, how the calls were made is not given here.

SMILES | VIM-2 inh | PABP1 MLLE inh | PABP FP inh | eIF4H inh | IMP-1 inhibitor
C[C@@H]1CCCCO[C@@H](CN(C)S(=O)(=O)c2cn(C)cn2)[C@@H](C)CN([C@H](C)CO)C(=O)c2cc(NC(=O)Nc3ccc(C(F)(F)F)cc3)ccc2O1 | . | -1.6 | . | . | .
COC(=O)c1sc(N2C(=O)C(O)=C(C(=O)c3ccc(C)o3)C2c2cccs2)nc1C (stereo unspecified) | -4.6 | -34.4 | i | -1.9 | -0.3
CN(C)c1ccc(N=Cc2ccco2)cc1 | -4.3 | 13.6 | i | 38.0 | -3.2
COc1ccccc1CNCC(=O)Nc1ccc(N(C)C)cc1 | 0.0 | -2.0 | i | -1.5 | 0.5
CCCOc1cccc(-c2nn(-c3ccccc3)cc2/C=C(\C#N)C(=O)NCCCn2ccnc2)c1 | -1.2 | -48.7 | + | ? | 0.1
C=C(C)CNC(=O)CCc1nnc(Cc2cccc(C(F)(F)F)c2)o1 | -1.6 | -1.8 | i | -5.8 | 1.2
COc1ccc(CCCC(=O)NCC(=O)N/N=C/c2cc(Cl)ccc2OC)cc1 | -1.5 | -9.1 | i | 7.5 | -0.6
N#CC1=C(N)OC2=C(CC/C2=C\c2ccccc2Cl)C1c1ccccc1Cl (stereo unspecified) | -0.7 | 101.6 | + | 58.9 | -0.8
CCOC(=O)Cc1cc(=O)n(-c2nc3ccccc3s2)[nH]1 | -3.1 | -12.2 | + | 69.7* | -5.3
O=c1cc(CSc2nnnn2-c2ccccc2)[nH]c2[nH]n(-c3ccccc3)c(=O)c12 | -2.3 | -95.8 | + | 79.2* | -2.9
N#Cc1sc2nc3c(cc2c1N)CCCC3 | -1.0 | -8.6 | i | -1.2 | 16.6*
CCOC(=O)c1ccc(N(CC2CO2)S(=O)(=O)c2ccc(C)cc2)cc1 (stereo unspecified) | . | -5.1 | . | . | .
Cc1ccc(/C=C/C(=O)c2ccccc(=O)c2O)cc1C | 1.1 | -9.7 | + | 66.1* | 1.9
CCCS(=O)(=O)c1ccc(COC(=O)Cc2ccc([N+](=O)[O-])cc2)cc1 | 0.6 | 5.3 | i | -2.3 | -0.2
Cc1csc(C(=O)O)c1-n1cccc1 | -1.6 | 1.6 | i | 12.2 | -1.9
CCCN(CCC)C(=O)C1CCN(c2ccc(S(=O)(=O)N3CCOCC3)cc2[N+](=O)[O-])CC1 | -2.0 | 5.3 | i | 1.8 | -0.8
COc1ccc(S(N)(=O)=O)cc1C(=O)NNC(=O)CN(C)S(=O)(=O)c1ccc(Cl)cc1 | . | -1.9 | . | . | .
COC(=O)c1c(C)oc2c1cc(NS(=O)(=O)c1ccc(C(=O)O)cc1)c1ccccc12 | 0.3 | 12.9 | i | 24.9 | 7.3*
Cc1[nH]c2ccc(-c3n[nH]c(=S)n3-c3ccccc3)cc2c1C | 2.3 | 8.2 | i | 2.4 | -1.7
Nc1nc2c(ncn2[C@@H]2O[C@H](CNS(=O)(=O)c3cccnc3)[C@@H](O)[C@H]2O)c(=O)[nH]1 | . | 1.7 | . | . | .
COc1cc([N+](=O)[O-])ccc1NC(=S)NC(=O)CC(C)(C)C | -0.3 | 14.2 | i | -9.3 | -1.8
O=[N+]([O-])c1ccc(Cl)c(C2Nc3cccc4cccc(c34)N2)c1 | 0.0 | 21.8 | + | 97.2* | -2.4
Cn1c(Cc2c[nH]c3ccccc23)n[nH]c1=S | -2.4 | -18.4 | i | 6.5* | 2.0
O=C(c1ccccc1)c1ccc[nH]1 | . | 3.4 | . | . | .
Cc1onc(-c2c(Cl)cccc2Cl)c1C(=O)N=C(N)N1CCCC1 | -1.5 | 18.1 | i | -5.9 | -1.9
SMILES | VIM-2 inh | PABP1 MLLE inh | PABP FP inh | eIF4H inh | IMP-1 inhibitor
COc1cc(/C=N/n2c(=S)[nH]nc(C)c2=O)cc([N+](=O)[O-])c1O | -2.2 | -32.8 | i | 2.7 | -3.9
COc1ccc2c(c1)CCCC21SC(NC(C)=O)=NN1C(C)=O (stereo unspecified) | 0.6 | 6.8 | i | -13.5 | -1.8
CC1CCCC(C)N1C(=O)COC(=O)CNC(=O)c1ccccc1F (stereo unspecified) | . | 9.2 | . | . | .
CSc1nc2[nH]c3c(c2c2ncnn12)CCCC3 | 11.3* | -5.4 | i | -4.5 | -1.7
COc1ccc(S(=O)(=O)NCc2ccc3c(c2)cc(C)n3C)cc1 | -1.2 | 48.6* | + | 64.2* | -3.0
Cc1ccccc1-n1c(-c2ccoc2C)n[nH]c1=S | 8.6* | 6.1 | i | -5.1 | -3.4
Cn1c2ccccc2c2nnc(SCC(=O)NC3CC3)nc21 | 9.2* | -5.6 | i | 8.6 | 1.1
O=C(CC1C[C@H](C(=O)N2CCOCC2)[C@@]2(CCC3CCCC3)c3[nH]c4ccccc4c3CCN2C1=O)NCCc1ccccn1 (stereo partly specified) | . | 6.9 | . | . | .
CC(C)[C@H](NC(=O)[C@H]1N2C(=O)c3ccccc3C2SC1(C)C)C(=O)NCc1ccco1 (stereo partly specified) | -1.2 | 16.8 | i | 11.5 | 0.5
CCOC(=O)c1c(/N=C/c2ccc(O)cc2O)sc2c1CCC2 | -1.9 | . | + | 65.3* | -1.4
O=C(Nc1ccc(Oc2ccccc2)cc1)c1csc(COCCO)n1 | . | 11.4 | . | . | .
CC(C)CC1=C/C(=C/c2ccc(-c3ccccc3)o2)C(=O)O1 | -2.8 | -22.6 | i | 42.2 | 4.9*
CN(C)/C=N/C1=C(C#N)C(c2ccc(Br)cc2)c2ccc3ccccc3c2O1 (stereo unspecified) | -1.8 | 2.5 | i | -9.9 | 6.1*
Cc1c(OCC(=O)N2CCC(C(=O)O)CC2)ccc2c1oc(=O)c1ccccc12 | 7.1 | 4.0 | i | -18.5 | -3.8
COc1cccc(CNC(=O)CCC2CCCN(C(=O)c3cccc4c(C)c(C)[nH]c34)C2)c1 (stereo unspecified) | -1.4 | 7.8 | + | 66.5* | -3.0
Nc1ccc(N2CCCCCC2)cc1 | 0.6 | . | + | 82.7* | -1.6
Oc1ccc(NC(=S)N=Nc2c(O)[nH]c3ccccc23)cc1 | -2.9 | 51.7* | i | 8.4 | -3.7
Cn1c(=O)c(Oc2ccc(F)cc2)c(O)c2ccccc21 | -0.5 | -3.4 | i | 2.4 | 0.2
Cc1ccc(NC(=O)CCS(=O)(=O)c2ccccc2)cc1S(=O)(=O)N1CCOCC1 | -4.0 | -19.6 | i | -5.8 | -3.3
CC(C)(C)OC(=O)C[C@H]1C/C=C\C[C@H](CC(=O)N(CCO)Cc2ccccc2)C(=O)N[C@@H](c2ccccc2)COC1=O | . | -3.0 | . | . | .
COc1ccccc1N1CCN(C(=O)c2ccc(-c3ccc(Cl)cc3)o2)CC1 | . | 10.0 | . | . | .
S=C(Nc1ccc(Nc2ccccc2)cc1)Nc1ccccn1 | -4.6 | 38.4* | i | -8.0 | -12.7
CC(=O)N1c2ccc(S(=O)(=O)N(C)CC(=O)Nc3cccc(C)c3)cc2CC1C (stereo unspecified) | -7.6 | 3.4 | . | . | -3.0
CCOCC(=O)Nc1cc(C(=O)Nc2ccc(F)cc2)ccc1Cl | -2.2 | . | i | -7.7 | -2.5
Cc1nc(C(C)N(C)Cc2nc(-c3ccc4c(c3)OCO4)no2)c(C)s1 (stereo unspecified) | 0.9 | 17.7 | i | -10.3 | 0.7
Cc1ncc(CO)c2c1Oc1nc(-c3ccccc3)nc(SCC(=O)N(C)c3ccccc3)c1C2 | 2.2 | . | i | -0.4 | 7.9*
CCOC(=O)C1=C(O)/C(=C/c2ccccn2)SC1=Nc1ccc(Cl)cc1 | -5.2 | -4.4 | i | + | -2.7
CCOC(=O)Cc1nnc(NC(=O)C(CC)Sc2nnc3c4ccccc4n(C)c3n2)s1 (stereo unspecified) | 9.3* | 7.0 | i | 5.6 | -1.4
